Compound activity from PubChem BioAssay.
Compounds with a hit are over-represented: about 2.4% of the library has one in this group of screens.
S1P4 ag: S1P4 receptor agonists, primary screen, cell-based; AID 1509, 2009; activation, % at 4.98 µM; 220,000 tested, 0.35% active; S1P4-expressing cell line, agonist reporter assay; in the data active = activation above about 11%
Target sequence (O95977 whole entry, looked up): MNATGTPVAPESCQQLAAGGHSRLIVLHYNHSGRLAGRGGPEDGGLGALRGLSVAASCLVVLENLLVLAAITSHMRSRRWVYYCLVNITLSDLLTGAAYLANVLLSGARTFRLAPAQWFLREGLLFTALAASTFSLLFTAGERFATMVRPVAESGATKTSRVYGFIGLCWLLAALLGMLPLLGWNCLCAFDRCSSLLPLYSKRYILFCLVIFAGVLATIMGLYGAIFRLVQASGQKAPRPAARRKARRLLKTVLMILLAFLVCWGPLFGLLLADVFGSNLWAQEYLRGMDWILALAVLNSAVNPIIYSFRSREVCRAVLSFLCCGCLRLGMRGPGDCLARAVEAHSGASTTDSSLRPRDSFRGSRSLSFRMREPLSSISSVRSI
NPY-Y2 PAM-ag: NPY-Y2 potentiators or agonists, primary screen, cell-based; cells expressing NPY-Y2, potentiator/agonist read-out; 220,000 tested, 0.45% active; Neuropeptide Y receptor type 2 (Homo sapiens), P49146; activation, % at 3.6 µM; AID 1359, 2008; in the data active = activation above about 27%;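 also: cells stimulated with NPY near EC25 plus isoproterenol at EC100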
S1P4 antag: S1P4 receptor antagonists, primary screen, cell-based; Sphingosine 1-phosphate receptor 4 (Homo sapiens), O95977; inhibition, % at 4.98 µM; AID 1510, 2009; S1P4-expressing cells, antagonist mode, reporter read-out; 220,000 tested, 0.26% active; in the data active = inhibition above about 29%
NPY Y1 blocker: NPY-Y1 receptor antagonists, primary screen, cell-based; Neuropeptide Y receptor type 1 (Homo sapiens), P25929; HEK293-CNG Y1 cells, membrane potential fluorescence; NPY at EC95, then isoproterenol; inhibition, % at 3.6 µM; 200,000 tested, 1% active;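 active = inhibition above the campaign mean inhibition of all tested compounds plus 3 SD, cut at about 20% in these data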
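Material: HEK293 cells with Y1 receptor plus CNG channel; times: compound incubation 1 h at room temperature, readout 45 min post-stimulation; signal: fluorescence, membrane potential probe; read-out basis: fluorescence ratio normalized to % inhibition between controls; benchmarks: full-block control isoproterenol-only wells, zero-block control NPY plus isoproterenol wells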
NPY-Y1 PAM-ag: NPY-Y1 receptor potentiators or agonists, primary screen, cell-based. Neuropeptide Y receptor type 1 (Homo sapiens), P25929. NPY-Y1 expressing cells, potentiator/agonist activation. activation, % at 3.6 µM. 220,000 tested, 0.37% active; in the data active = activation above about 33%, passing the limit was not always enough;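 also: cells stimulated with NPY at EC10 then isoproterenol at EC100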
NPY Y2 blocker: NPY-Y2 receptor antagonists, primary screen, cell-based; inhibition, % at 2.7 µM; NPY-Y2 expressing cells, antagonist mode; 140,000 tested, 0.99% active
NPY-Y1 ant conf: NPY-Y1 receptor antagonists, retest of hits, confirmation, HEK293-CNG cells, membrane potential fluorescence, triplicate; shares compounds with NPY Y1 blocker; cAMP; NPY challenge against isoproterenol-raised cAMP; inhibition, % at 3.6 µM; 1,200 tested, 21% active; in the data active = inhibition above about 20%
NPY-Y2 antag ct: NPY-Y2 receptor antagonists, selectivity check, confirmation, counter-screen for NPY-Y1 antagonist project, HEK293-CNG cells, membrane potential fluorescence, triplicate; AID 1255, 2008; shares compounds with NPY Y1 blocker; antagonism; cells given NPY, then isoproterenol; inhibition, % at 3.6 µM; 1,200 tested, 28% active
Of the large screens only hits and unclear results are named; the others gave an inactive call (follow-up assays come after a bar, where shown). Rule as the data show it, unless noted: active = inhibition above about 17%; inactive = the rest.

CC(=O)c1ccc(NC(=O)CSc2nc(N)c3cc4c(nc3n2)CCCC4)cc1	none
Nc1nc(CN2CCCCCC2)nc(Nc2ccccc2)n1	none
CC(C)(C)c1cc2nc(N)nc(N)n2n1	none (no result: NPY Y1 blocker, NPY Y2 blocker)
Cc1nc2cc(N3CCCCC3)c(NC(=O)c3cccnc3)cc2c(=O)n1Cc1ccccc1	NPY Y1 blocker 23.0 | NPY-Y1 ant conf inactive | NPY-Y2 antag ct inactive
O=C(C1CC1)N(CCN(Cc1ccccc1)C(=O)C1CC1)Cc1ccccc1	NPY Y1 blocker 54.6 | NPY-Y1 ant conf 39.6 | NPY-Y2 antag ct 24.2
CN(C)c1cc[n+](/C(C(=S)Nc2ccc(SC(F)F)cc2)=C(/[O-])c2ccccc2)cc1	none (no result: NPY Y2 blocker)
CCCCCCn1ccc(=N)cc1	none
O=C(OCC(=O)N1N=C(c2ccc(Cl)cc2)CC1c1ccco1)c1ccccc1O (centres undefined)	NPY Y1 blocker 22 | NPY-Y1 ant conf inactive | NPY-Y2 antag ct inactive
CC1(C)CC[C@]2(C(=O)O)CC[C@]3(C)C(=CCC4[C@@]5(C)CC[C@H](O)C(C)(C)C5CC[C@]43C)C2C1 (some centres undefined)	none
Cc1cc(OCC(=O)N2CCc3ccccc3C2)c2c(-c3ccccc3)cc(=O)oc2c1	NPY Y1 blocker 20.8 | NPY-Y1 ant conf inactive | NPY-Y2 antag ct inactive
CC1CCN(CCOCCOc2ccc(Br)cc2Cl)CC1	none
COc1cc(NC2c3ccccc3C(=O)N2Cc2ccc3c(c2)OCO3)cc(OC)c1OC (centres undefined)	NPY Y1 blocker 22.7 | NPY-Y1 ant conf inactive | NPY-Y2 antag ct inactive
C[C@@H]1CN(C(=O)c2nc3ccc(Cl)cn3c2CNCC[C@@H]2C[C@@H]3C=C[C@H]2C3)C[C@H](C)O1	NPY Y1 blocker 23.9 (no result: NPY Y2 blocker) | NPY-Y1 ant conf inactive | NPY-Y2 antag ct inactive
Cc1ccc(CNC(=O)CCc2nc(-c3cccs3)no2)cc1	NPY Y1 blocker 21 | NPY-Y1 ant conf inactive | NPY-Y2 antag ct inactive
CCC1OC23CCCCC2C(C#N)(C(=N)O3)C1(C#N)C#N (centres undefined)	none
C=CCOc1ccc(/C=N/NC(=O)CN2CCOCC2)cc1OCC	none (no result: NPY Y2 blocker)
COc1ccc(-c2noc(CCCOc3ccccc3)n2)cc1OC	NPY Y1 blocker 25.1 | NPY-Y1 ant conf inactive | NPY-Y2 antag ct inactive
CC(=O)N(Cc1ccc(Br)cc1)c1cccc(C)c1C	NPY Y1 blocker 33.5 (no result: NPY Y2 blocker) | NPY-Y1 ant conf inactive | NPY-Y2 antag ct inactive
O=C(CCCOc1ccc(Cl)cc1Cl)N1CCN(c2ccccn2)CC1	NPY Y1 blocker 24.2 | NPY-Y1 ant conf inactive | NPY-Y2 antag ct inactive
O=C(Nc1ccc2c(c1)OCO2)c1n[nH]c(=O)c2ccccc12	none (no result: NPY Y1 blocker, NPY Y2 blocker)
Cc1cc(N2CCN(c3ccc(F)cc3)CC2)nc(-c2ccccc2)n1	NPY Y1 blocker 20.7 | NPY-Y1 ant conf inactive | NPY-Y2 antag ct inactive
Cc1ccccc1OCCN(C#N)c1nc(N(C)C)nc(N(C)C)n1	NPY Y1 blocker 28.1 (no result: NPY Y2 blocker) | NPY-Y1 ant conf inactive | NPY-Y2 antag ct 18.9
C=CCOc1ccc(Br)cc1/C=N/O	NPY Y1 blocker 24.4 | NPY-Y1 ant conf inactive | NPY-Y2 antag ct inactive
COC(=O)Cc1ccc(NC(=S)NN2CCOCC2)cc1	none
CCCC(c1nnnn1C(C)(C)C)N1CCN(Cc2ccccc2OC)CC1 (centres undefined)	NPY Y1 blocker 22.2 (no result: NPY Y2 blocker) | NPY-Y1 ant conf inactive | NPY-Y2 antag ct inactive
CCCCOc1cccc(OCCCC)c1C(=O)Nc1cc(C)on1	NPY Y1 blocker 51.3 | NPY-Y1 ant conf 21.7 | NPY-Y2 antag ct inactive
Cc1nc2ccccc2c(=O)n1NC(=O)c1ccco1	none
Cc1ccc(CSc2nc3ccccc3cc2C=O)cc1	NPY Y1 blocker 23.3 | NPY-Y1 ant conf inactive | NPY-Y2 antag ct inactive
CC1=NN(C(=O)CCc2ccc3c(c2)OCO3)C(O)(C(F)(F)F)C1 (centres undefined)	none (no result: NPY Y2 blocker)
CCCCCCC(=O)Nc1nc(C)c(-c2csc(Nc3ccc(Cl)cc3)n2)s1	NPY Y1 blocker 24.9 | NPY-Y1 ant conf inactive | NPY-Y2 antag ct inactive
CC1Oc2ccccc2C=C1/C=N\NC(=O)c1cccnc1 (centres undefined)	none (no result: NPY Y1 blocker, NPY Y2 blocker)
CC1CCN(CCCn2c(SCC(=O)Nc3ccccc3Cl)nc3ccccc3c2=O)CC1	NPY Y1 blocker 31.3 (no result: NPY Y2 blocker) | NPY-Y1 ant conf 24.7 | NPY-Y2 antag ct 23.8
CCOC(=O)c1c(NC(C)=O)sc2c(OCC(O)CN(CC)CC)c(Br)ccc12 (centres undefined)	NPY Y1 blocker 79.6 (no result: NPY Y2 blocker) | NPY-Y1 ant conf 104.0 | NPY-Y2 antag ct 117.0
CC(=O)c1cccc(NC(=O)COC(=O)COc2c(Cl)cc(Cl)c3ccc(C)nc23)c1	none
COc1ccc(OC)c(CNc2nc3ccccc3n2CCN2CCCCC2)c1	NPY Y1 blocker 32.7 | NPY-Y1 ant conf 21.5 | NPY-Y2 antag ct 18.0
O=C(c1cccc(C(F)(F)F)c1)C1CCCN(C(=O)CCCn2cncn2)C1 (centres undefined)	none (no result: NPY Y2 blocker)
COc1cc(/C=C2\SC(=Nc3ccc(O)cc3)NC2=O)cc(OC)c1O	none (no result: NPY Y2 blocker)
O=C(Nc1ccccc1N1CCN(c2ccccc2)CC1)c1ccccc1	NPY Y1 blocker 41.4 (no result: NPY Y2 blocker) | NPY-Y1 ant conf 34.1 | NPY-Y2 antag ct 20.0
COc1ccc(C(=O)C[n+]2cn(C(F)F)c3ccccc32)c(F)c1	none (no result: NPY Y2 blocker)
CCOC(=O)COc1ccc2c3c(c(=O)oc2c1C)CCC3	none
COc1ccc(/C=C(\NC(=O)c2ccccc2)C(=O)OC[C@@H]2CCC[N+]3(C)CCCCC23)cc1OC (some centres undefined)	none (no result: NPY Y2 blocker)
Cc1ccc(C(=O)NCCc2cccc(Cl)c2)cc1[N+](=O)[O-]	none
CN(C)c1ccnc(SCc2ccccc2Cl)c1C#N	NPY Y1 blocker 27.7 | NPY-Y1 ant conf inactive | NPY-Y2 antag ct 29.4
CC(=O)N(C)C(c1ccc(N(C)C)cc1)c1nnnn1-c1c(C)cccc1C (centres undefined)	NPY Y1 blocker 23.8 | NPY-Y1 ant conf inactive | NPY-Y2 antag ct inactive
c1ccc(OCCOCCN2CCN(C(c3ccccc3)c3ccccc3)CC2)cc1	none
Cc1ccccc1OCc1nc2ccccc2c(=O)n1NC(=O)c1ccco1	NPY Y1 blocker 20.4 | NPY-Y1 ant conf inactive | NPY-Y2 antag ct inactive
Cc1ccccc1OCCNC(=O)/C=C/c1ccc([N+](=O)[O-])cc1	NPY Y1 blocker 20.2 | NPY-Y1 ant conf inactive | NPY-Y2 antag ct inactive
